Reference: ChEMBL document CHEMBL1275448, “Identification of a novel multidrug efflux pump of Mycobacterium tuberculosis” (2008)
Converted amounts (≈) assume the structure as drawn.

Legend:
[1] = tested on: Mycobacterium tuberculosis; experiment: Antimicrobial activity against wild-type Mycobacterium bovis BCG by microplate Alamar blue assay; type: functional; details: variant bovis BCG
Outline: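 Whole-cell M. bovis BCG (Institut Pasteur) MABA; mutants carried IS1096::Km insertions. Growth was in Middlebrook 7H9 with 0.2% glycerol, 0.05% Tween 80 and 10% OADC. Final drug ranges: ampicillin 62.5–2,000 μg/ml, vancomycin 1.25–40 μg/ml, streptomycin 0.25–8 μg/ml, chloramphenicol 4–128 μg/ml, tetracycline 0.5–16 μg/ml. MIC was the lowest concentration cutting viability ≥90%, read by fluorescence (ex 530/em 590 nm, room temperature).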

[2] = tested on: Mycobacterium tuberculosis; experiment: Resistance factor, ratio of MIC for Mycobacterium bovis BCG ML1034 to MIC for wild-type Mycobacterium bovis BCG; type: functional, variant bovis BCG
Outline: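 Resistance factor is the MABA MIC for BCG mutant ML1034 divided by the MIC for wild-type BCG. Both MICs were taken as ≥90% viability reduction, read by fluorescence (ex 530/em 590 nm).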

Compound	MIC [1] [µg/mL]	Ratio [2]
CC1(C)S[C@@H]2[C@H](NC(=O)[C@H](N)c3ccccc3)C(=O)N2[C@H]1C(=O)O [AMPICILLIN]	62.5 (≈ 179 µM)	32
O=C(N[C@H](CO)[C@H](O)c1ccc([N+](=O)[O-])cc1)C(Cl)Cl [CHLORAMPHENICOL]	8 (≈ 24.8 µM)	64
CN[C@@H]1[C@H](O[C@H]2[C@H](O[C@H]3[C@H](O)[C@@H](O)[C@H](N=C(N)N)[C@@H](O)[C@@H]3N=C(N)N)O[C@@H](C)[C@]2(O)C=O)O[C@@H](CO)[C@H](O)[C@H]1O [STREPTOMYCIN]	0.5 (≈ 0.86 µM)	32
CN(C)[C@@H]1C(O)=C(C(N)=O)C(=O)[C@@]2(O)C(O)=C3C(=O)c4c(O)cccc4[C@@](C)(O)[C@H]3C[C@@H]12 [TETRACYCLINE]	2 (≈ 4.5 µM)	>8
CN[C@H](CC(C)C)C(=O)N[C@H]1C(=O)N[C@@H](CC(N)=O)C(=O)N[C@H]2C(=O)N[C@H]3C(=O)N[C@H](C(=O)N[C@H](C(=O)O)c4cc(O)cc(O)c4-c4cc3ccc4O)[C@H](O)c3ccc(c(Cl)c3)Oc3cc2cc(c3O[C@@H]2O[C@H](CO)[C@@H](O)[C@H](O)[C@H]2O[C@H]2C[C@](C)(N)[C@H](O)[C@H](C)O2)Oc2ccc(cc2Cl)[C@H]1O [VANCOMYCIN]	5 (≈ 3.45 µM)	4
